One experiment relates to Eosinophil. Put plainly: Inhibition of PGD2-induced human eosinophil shape change by flow cytometry. Type of experiment: functional, cell-based. The essentials:
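Enriched human eosinophils at 10^6 cells/mL in PBS with Ca2+/Mg2+, 0.1% BSA, 10 mM Hepes, 10 mM glucose. Antagonist or vehicle (0.05% DMSO) applied 10 min at room temperature, then 10 nM PGD2 for 10 min at 37 °C. Response expressed as % of maximal PGD2 response. Means of two experiments.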
On the technique in general: A flow cytometer gives signals particle by particle.

In experiment [1] the target is T1, Prostaglandin D2 receptor 2 (Homo sapiens, UniProt Q9Y5Y4).
T1 sequence (Q9Y5Y4 whole entry): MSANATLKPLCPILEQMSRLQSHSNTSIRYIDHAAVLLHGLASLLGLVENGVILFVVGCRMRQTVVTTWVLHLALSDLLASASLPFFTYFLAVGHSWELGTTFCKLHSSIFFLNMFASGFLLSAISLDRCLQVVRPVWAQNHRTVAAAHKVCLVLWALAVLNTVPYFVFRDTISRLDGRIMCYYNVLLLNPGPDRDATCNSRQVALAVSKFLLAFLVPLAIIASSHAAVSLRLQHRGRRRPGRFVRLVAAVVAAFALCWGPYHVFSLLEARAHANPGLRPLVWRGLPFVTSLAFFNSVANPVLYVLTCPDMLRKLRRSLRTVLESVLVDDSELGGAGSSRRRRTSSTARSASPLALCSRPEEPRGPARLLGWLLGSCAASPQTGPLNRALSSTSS
Nature of the experiment: Displacement of [3H]PGD2 from human CRTH2 receptor expressed in 293 cells by scintillation counting in presence of 50% human plasma. The class given is cell-based, HEK293. In short, it runs like this:
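Whole-cell binding on 293 cells stably transfected with hCRTH2, run in binding buffer containing 50% human plasma. [3H]-PGD2 incubated with cells and rising compound concentrations. After washing, cell-bound label measured by scintillation counting, and IC50 taken as the concentration halving binding. Means of three experiments.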
(Displacement assays read how much labelled ligand stays bound in the presence of the test substance.)

The target in experiment [2] is T2, Prostaglandin D2 receptor (Homo sapiens, UniProt Q13258).
T2 sequence (Q13258 whole entry): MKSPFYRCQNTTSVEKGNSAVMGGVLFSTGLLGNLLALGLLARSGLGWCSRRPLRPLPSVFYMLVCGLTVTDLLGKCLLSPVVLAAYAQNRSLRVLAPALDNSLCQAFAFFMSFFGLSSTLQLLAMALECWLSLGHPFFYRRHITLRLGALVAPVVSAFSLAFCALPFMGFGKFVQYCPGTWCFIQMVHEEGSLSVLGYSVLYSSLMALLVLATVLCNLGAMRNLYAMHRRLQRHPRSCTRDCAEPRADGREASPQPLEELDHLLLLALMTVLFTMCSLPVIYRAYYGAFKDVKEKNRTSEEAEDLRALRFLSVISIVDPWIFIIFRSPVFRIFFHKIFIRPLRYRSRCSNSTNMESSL
Put plainly: Displacement of [3H]PGD2 from human DP receptor expressed in 293 cells by scintillation counting in presence of 0.5% BSA. The class given is cell-based, HEK293. In short, it runs like this: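 hDP binding on stably transfected 293 cells. [3H]-PGD2 incubated with 293(hDP) cells and increasing compound concentrations in buffer with 0.5% BSA. After washing, remaining bound radioligand counted by scintillation, and IC50 read as the concentration giving 50% inhibition. Means of three experiments.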

Experiment [3] concerns the target T1, Prostaglandin D2 receptor 2. Nature of the experiment: Displacement of [3H]PGD2 from human CRTH2 receptor expressed in 293 cells by scintillation counting in presence of 0.5% BSA. The class given is cell-based, HEK293. The essentials: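 Whole-cell binding on 293 cells stably transfected with hCRTH2. [3H]-PGD2 incubated with cells plus increasing compound concentrations in binding buffer containing 0.5% BSA. Cells washed, bound label counted by scintillation, and the concentration giving 50% inhibition of binding taken as IC50. Means of three experiments.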

SMILES strings stand for the structures.

As usually defined, the IC50 is the concentration that inhibits the measured activity by half. In the case of `C[C@H]1C[C@@H](N(C(=O)CCC(=O)O)c2ccccc2)c2ccccc2N1C(=O)c1ccccc1`, the IC50 in the experiment on Eosinophil is 0.77 nM; in experiment [1] it was 9 nM; in experiment [2], over 10 µM; in experiment [3] it was 3 nM.
Taken in the same sequence, the figures for `CC(=O)N(c1ccccc1)[C@@H]1C[C@H](C)N(C(=O)c2ccccc2)c2ccccc21` were 141 nM, 440 nM, over 10 µM and 17 nM.
Take `CC(=O)N(c1ccccc1)[C@H]1C[C@@H](C)N(C(=O)c2ccccc2)c2ccccc21`: the results for the IC50 in experiment [1] and in experiment [3] were over 10000 nM and 420 nM, respectively.
The matching figures for `C[C@@H]1C[C@H](N(C(=O)CCC(=O)O)c2ccccc2)c2ccccc2N1C(=O)c1ccccc1`: 39 nM and 400 nM.
On to `CC(=O)N(c1ccccc1)C1CC(C)Nc2ccccc21` (racemic), for which the IC50 in experiment [3] was over 50000 nM.
Take `CC(=O)NC1CC(C)N(C(=O)c2ccccc2)c2ccccc21` (racemic): the IC50 in experiment [3] was determined as 3620 nM.
For `CCN(C(C)=O)C1CC(C)N(C(=O)c2ccccc2)c2ccccc21` (racemic), the IC50 in experiment [3] is 250 nM.
Same read-out and setting: the result for `CC(=O)N(Cc1ccccc1)C1CC(C)N(C(=O)c2ccccc2)c2ccccc21` (racemic) reads 430 nM; that for `CC(=O)N(c1ccccc1)C1CC(C)N(Cc2ccccc2)c2ccccc21` (racemic), 200 nM.
Take `CC(=O)N(c1ccccc1)C1CC(C)N(C(=O)Cc2ccccc2)c2ccccc21` (racemic): the IC50 in experiment [3] was 1750 nM.
Same read-out and setting: the result for `CC(=O)N(c1ccccc1)C1CC(C)N(C(=O)OCc2ccccc2)c2ccccc21` (racemic) reads 910 nM; that for `CC(=O)N(c1ccccc1)C1CC(C)N(C(=O)/C=C/c2ccccc2)c2ccccc21` (racemic), 210 nM; that for `CC1CC(Nc2ccccc2)c2ccccc2N1C(=O)c1ccccc1` (racemic), over 50000 nM.
For the molecule `CCN(c1ccccc1)C1CC(C)N(C(=O)c2ccccc2)c2ccccc21` (racemic), the IC50 in experiment [3] stood at 3170 nM.
On the same count and under the same terms, for `CC1CC(N(c2ccccc2)S(=O)(=O)c2ccccc2)c2ccccc2N1C(=O)c1ccccc1` (racemic) the value was 5500 nM.
Still for that read-out and setting: the result for `CC1CC(N(C(=O)c2ccccc2)c2ccccc2)c2ccccc2N1C(=O)c1ccccc1` (racemic) reads 105 nM.
Consider `CC(=O)N(c1ccccc1)C1CC(C)N(C(=O)c2ccc(OC(F)(F)F)cc2)c2ccccc21` (racemic), for which the values for the IC50 in experiment [1] and in experiment [3] were over 10000 nM and 26 nM, respectively.
`CC(=O)N(c1ccccc1)C1CC(C)N(C(=O)c2ccc(Oc3ccccc3)cc2)c2ccccc21` (racemic): the 50% inhibitory concentration (IC50) in experiment [3] was determined as 13 nM.
Consider `COc1ccc(C(=O)N2c3ccccc3C(N(C(C)=O)c3ccccc3)CC2C)cc1` (racemic), for which the IC50 in experiment [1] was found to be 130 nM; in experiment [3] it was 28 nM.
Take `CC(=O)N(c1ccccc1)C1CC(C)N(C(=O)c2ccc(Cl)cc2)c2ccccc21` (racemic): in experiment [3], the IC50 came to 93 nM.
On the same count and under the same terms, for `CC(=O)N(c1ccccc1)C1CC(C)N(C(=O)c2ccc(C(C)(C)C)cc2)c2ccccc21` (racemic) the value was 34 nM.
Take `CC(=O)N(c1ccccc1)[C@@H]1C[C@H](C)N(C(=O)c2ccccc2)c2ccccc21` (racemic): the IC50 in experiment [1] stood at 1050 nM; in experiment [3] it was 43 nM.
Consider `CC(=O)N(c1ccccc1)[C@H]1C[C@H](C)N(C(=O)c2ccccc2)c2ccccc21` (racemic), for which the IC50 in experiment [3] is over 10000 nM.
On the same count and under the same terms, for `CC1CC(N(C(=O)CC(=O)O)c2ccccc2)c2ccccc2N1C(=O)c1ccccc1` (racemic) the value was 540 nM; for `CC1CC(N(C(=O)CCCC(=O)O)c2ccccc2)c2ccccc2N1C(=O)c1ccccc1` (racemic), 22 nM; for `CC1CC(N(C(=O)/C=C/C(=O)O)c2ccccc2)c2ccccc2N1C(=O)c1ccccc1` (racemic), 2280 nM.
In the case of `CC1CC(N(C(=O)c2cccc(C(=O)O)c2)c2ccccc2)c2ccccc2N1C(=O)c1ccccc1` (racemic), the IC50 in experiment [3] was 40300 nM.
For `CC(=O)N(c1ccccc1)C1CC(C)N(C(=O)c2ccccc2C)c2ccccc21` (racemic), the IC50 in experiment [3] was 1420 nM.
On the same count and under the same terms, the result for `CCCCC(=O)N1c2ccccc2C(N(C(C)=O)c2ccccc2)CC1C` (racemic) reads 1460 nM; that for `CC(=O)N(c1ccccc1)C1CC(C)N(S(=O)(=O)c2ccccc2)c2ccccc21` (racemic), 62000 nM.
As for `CC(=O)N(c1ccccc1)C1CC(C)N(C(=O)c2cccc(C)c2)c2ccccc21` (racemic), the IC50 in experiment [3] worked out at 74 nM.
Take `CC(=O)N(c1ccccc1)C1CC(C)N(C(=O)c2ccc(C)cc2)c2ccccc21` (racemic): the IC50 in experiment [3] turned out to be 41 nM.
Regarding `CCCCC(=O)N(c1ccccc1)C1CC(C)N(C(=O)c2ccccc2)c2ccccc21` (racemic), the IC50 in experiment [3] is 64 nM.
As for `CC1CC(N(C(=O)CCC(=O)O)c2ccccc2)c2ccccc2N1C(=O)c1ccccc1` (racemic), the IC50 worked out at 28 nM in experiment [1] and 5 nM in experiment [3].
Turning to `CC1CC(N(C(=O)CCC(=O)ON)c2ccccc2)c2ccccc2N1C(=O)c1ccccc1` (racemic), the IC50 in experiment [3] amounted to 29 nM.
The same measure, in the same setting: for `CC(=O)N(c1ccccc1)C1CC(C)N(C(=O)c2ccc(C)c(C)c2)c2ccccc21` (racemic) the value was 92 nM.

(Values after ChEMBL document CHEMBL1153725, “Tetrahydroquinoline derivatives as CRTH2 antagonists” (Bioorg Med Chem Lett, 2009).)
